Source: PubChem BioAssay AID720717 (ICCB-Longwood Screening Facility, Harvard Medical School, 2013)
In all, about 51,000 compounds went through this assay and about 150 (0.29%) were called active.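 How the source made its calls: active means both repeat wells score below -2 in polarization z-score versus plate sample wells, excluding overly bright wells; inactive means the rest.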 Many of the other results were omitted from the sample, so actives are more common in it than they were.

Test system: LANA (ORF73) N-terminal peptide binding to nucleosomes, Human herpesvirus 8
Assay: inhibitors of KSHV LANA-nucleosome binding, primary screen, biochemical, fluorescence polarization, FITC-LANA1-23, chicken nucleosomes (AID 720717)
Conditions: FITC-LANA1-23 / chicken nucleosome fluorescence polarization; hits give low values
Procedure, shortened: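 Material: Purified chicken nucleosomes with FITC-labelled LANA N-terminal peptide (1-23) | Reagent: 50 nM FITC-LANA1-23 probe | Medium: TEN-BT buffer, pH 7.5 | Times: 10–45 min incubation at room temperature | Detection: Fluorescence polarization | Replication: Duplicates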

SMILES	z-score
Cc1cccc(NC(=O)OC2CN3CCC2CC3)c1 (stereo not given)	-0.799 (inactive)
CN1CCc2c(c(S)[nH]c(=S)c2C#N)C1	-3.73 (active)
O=C(c1ccccc1)c1cc(Cl)ccc1NC(=O)C(F)(F)F	-0.891 (inactive)
CC1(C)CC(Nc2nc(Cl)c(C#N)c(Cl)c2Cl)CC(C)(C)N1	-1.52 (inactive)
CCOC(=O)c1sc2nc3c(cc2c1N)CN(C)CC3	0.365 (inactive)
